Results on 7 molecules are retold here after ChEMBL document CHEMBL1143898, “Synthesis and study of antiviral and anti-radical properties of aminophenol derivatives” (Bioorg Med Chem Lett, 2008).

SMILES strings stand for the structures. The source made the active and inactive calls.

The test system of one assay is Human alphaherpesvirus 1. In words: Antiviral activity against HSV1-induced cytopathic effect in human rhabdomyosarcoma cells assessed as suppression of viral replication. Type of assay: functional, organism-based. In short, it runs like this:
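HSV-1 infected human rhabdomyosarcoma (RD) cell culture; cytopathic effect based method. Compound predissolved in 10% ethanol, then twofold dilutions made in maintenance medium 199. Criterion: reduction of virus titer relative to untreated infected control; concentrations suppressing virus replication by 50% and 90% calculated (EC50, EC90).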

A short description of assay [1]: Cytotoxicity against human rhabdomyosarcoma cells assessed as maximum non-toxic concentrations after 72 hrs. It is filed as functional. In short, it runs like this: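 Non-infected RD cell cultures exposed to compound for 72 h; maximum non-toxic concentration determined.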
Assay [2] relates to Peritoneal macrophage cell. In words: Inhibition of zymosan-stimulated ROS production in rat peritoneal macrophages. It is filed as functional, cell-based. A digest of the protocol: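 ROS generation measured by luminol-dependent chemiluminescence with and without compound; EC50 and EC90 taken as concentrations lowering luminescence intensity by 50% and 90%.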

As to `CC(=O)Nc1cc(C(C)(C)C)cc(C(C)(C)C)c1O`, in the assay with Human alphaherpesvirus 1, the EC50 came to 8.5 µM and the EC90 amounted to 14.8 µM. The Activity in assay [1] was found to be 379.7 µM. For the same molecule, the result in assay [2] was inactive.
Consider `CCC(=O)Nc1cc(C(C)(C)C)cc(C(C)(C)C)c1O`, for which, in the assay with Human alphaherpesvirus 1, the EC50 is 38.2 µM and the EC90 is 64.5 µM. Besides, the Activity in assay [1] was found to be 720.9 µM. Moreover, the result in assay [2] was inactive.
For `CC(C)(C)c1cc(Nc2ccccc2)c(O)c(C(C)(C)C)c1`, in the assay on Human alphaherpesvirus 1, the EC50 worked out at 23 µM and the EC90 worked out at 169 µM. Also, the Activity in assay [1] was determined as 336.7 µM. For the same molecule, the midpoint of the response in assay [2], the EC50, lay at 9.8 µM.
Consider `CCCC(=O)Nc1cc(C(C)(C)C)cc(C(C)(C)C)c1O`, for which, in the assay on Human alphaherpesvirus 1, the EC50 worked out at 8.6 µM and the EC90 worked out at 14.1 µM. Also, the Activity in assay [1] was 686.2 µM. For the same molecule, the outcome in assay [2] was inactive.
Take `COc1c(Nc2ccccc2)cc(C(C)(C)C)cc1C(C)(C)C`: in the assay on Human alphaherpesvirus 1, the half-maximal effective concentration (EC50) was 255 µM and the concentration for an effect of 90% (EC90) was 624 µM. For the same molecule, the Activity in assay [1] came out at 722 µM. Further, the result in assay [2] was inactive.
On to `COc1c(NC(C)=O)cc(C(C)(C)C)cc1C(C)(C)C`, for which, in the assay on Human alphaherpesvirus 1, the EC50 was 798 µM and the 90% effect concentration (EC90) was 1960 µM. The Activity in assay [1] worked out at 1444 µM.
As to `CC(C)(C)c1cc(N)c(O)c(C(C)(C)C)c1`, in the assay with Human alphaherpesvirus 1, the EC50 was 87.3 µM and the EC90 turned out to be 288 µM. Besides, the Activity in assay [1] turned out to be 113.2 µM. Also, in assay [2], the EC50 amounted to 0.06 µM.
